Results as given in ChEMBL document CHEMBL5058577, “EUbOPEN Chemogenomics Library 2 (Multiplex)” (2022).

Test system: Fibroblast
Assay: Multiplex assay against human fibroblast
Type: toxicity, cell-based
Summary of the method: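 Per cents of healthy-nucleus cells form the tubulin, mitochondrial-mass and membrane-permeability phenotype values. Live cells were stained at seeding with Hoechst33342, BioTracker Green Microtubule Cytoskeleton Dye, MitoTracker Red and Annexin V Alexa Fluor 680. After compound addition they were imaged on a CQ1 microscope at 37°C and 5% CO2, and CellPathfinder machine-learning gating split them into Hoechst high-intensity objects or normal cells, normal cells into healthy, pyknosed or fragmented nuclei, and pyknosed cells into mitotic or apoptotic.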

[1] = 12 h, 1 µM, compound concentration 1 uM, replicate 1
[2] = 12 h, 1 µM, compound concentration 1 uM, replicate 2
[3] = 12 h, 10 µM, compound concentration 10 uM, replicate 1
[4] = 12 h, 10 µM, compound concentration 10 uM, replicate 2
[5] = 24 h, 1 µM, compound concentration 1 uM, replicate 1
[6] = 24 h, 1 µM, compound concentration 1 uM, replicate 2
[7] = 24 h, 10 µM, compound concentration 10 uM, replicate 1
[8] = 24 h, 10 µM, compound concentration 10 uM, replicate 2
[9] = 48 h, 1 µM, compound concentration 1 uM, replicate 1
[10] = 48 h, 1 µM, compound concentration 1 uM, replicate 2
[11] = 48 h, 10 µM, compound concentration 10 uM, replicate 1
[12] = 48 h, 10 µM, compound concentration 10 uM, replicate 2

CC(=O)Nc1cccc2c1c(Sc1ccc(Cl)cc1)c(C)n2CC(=O)O [AZD1981]
Population Apoptotic (%) [1]: 27%
Population Fragmented Nuclei (%) [1]: 18%
Population Healthy Nuclei (%) [1]: 61%
Population Hoechst High Intensity Objects (%) [1]: 1%
Population Membrane Permeable-Phenotype (%) [1]: 2%
Population Mitochondria Different-Phenotype (%) [1]: 9%
Population Mitotic Cells (%) [1]: 72%
Population Normal (%) [1]: 98%
Population Pyknosed Nuclei (%) [1]: 19%
Population Tubulin-Different-Phenotype (%) [1]: 33%
Total Cell Count [1]: 173
Population Apoptotic (%) [2]: 37%
Population Fragmented Nuclei (%) [2]: 31%
Population Healthy Nuclei (%) [2]: 47%
Population Hoechst High Intensity Objects (%) [2]: 3%
Population Membrane Permeable-Phenotype (%) [2]: 14%
Population Mitochondria Different-Phenotype (%) [2]: 7%
Population Mitotic Cells (%) [2]: 62%
Population Normal (%) [2]: 96%
Population Pyknosed Nuclei (%) [2]: 21%
Population Tubulin-Different-Phenotype (%) [2]: 55%
Total Cell Count [2]: 118
Population Apoptotic (%) [3]: 40%
Population Fragmented Nuclei (%) [3]: 16%
Population Healthy Nuclei (%) [3]: 64%
Population Hoechst High Intensity Objects (%) [3]: 3%
Population Membrane Permeable-Phenotype (%) [3]: 2%
Population Mitochondria Different-Phenotype (%) [3]: 3%
Population Mitotic Cells (%) [3]: 60%
Population Normal (%) [3]: 96%
Population Pyknosed Nuclei (%) [3]: 19%
Population Tubulin-Different-Phenotype (%) [3]: 24%
Total Cell Count [3]: 133
Population Apoptotic (%) [4]: 33%
Population Fragmented Nuclei (%) [4]: 35%
Population Healthy Nuclei (%) [4]: 42%
Population Hoechst High Intensity Objects (%) [4]: 4%
Population Membrane Permeable-Phenotype (%) [4]: 8%
Population Mitochondria Different-Phenotype (%) [4]: 0%
Population Mitotic Cells (%) [4]: 66%
Population Normal (%) [4]: 95%
Population Pyknosed Nuclei (%) [4]: 22%
Population Tubulin-Different-Phenotype (%) [4]: 35%
Total Cell Count [4]: 112
Population Apoptotic (%) [5]: 53%
Population Fragmented Nuclei (%) [5]: 19%
Population Healthy Nuclei (%) [5]: 63%
Population Hoechst High Intensity Objects (%) [5]: 6%
Population Membrane Permeable-Phenotype (%) [5]: 2%
Population Mitochondria Different-Phenotype (%) [5]: 2%
Population Mitotic Cells (%) [5]: 46%
Population Normal (%) [5]: 93%
Population Pyknosed Nuclei (%) [5]: 16%
Population Tubulin-Different-Phenotype (%) [5]: 28%
Total Cell Count [5]: 168
Population Apoptotic (%) [6]: 36%
Population Fragmented Nuclei (%) [6]: 30%
Population Healthy Nuclei (%) [6]: 53%
Population Hoechst High Intensity Objects (%) [6]: 3%
Population Membrane Permeable-Phenotype (%) [6]: 7%
Population Mitochondria Different-Phenotype (%) [6]: 7%
Population Mitotic Cells (%) [6]: 63%
Population Normal (%) [6]: 96%
Population Pyknosed Nuclei (%) [6]: 15%
Population Tubulin-Different-Phenotype (%) [6]: 53%
Total Cell Count [6]: 128
Population Apoptotic (%) [7]: 41%
Population Fragmented Nuclei (%) [7]: 13%
Population Healthy Nuclei (%) [7]: 68%
Population Hoechst High Intensity Objects (%) [7]: 4%
Population Membrane Permeable-Phenotype (%) [7]: 2%
Population Mitochondria Different-Phenotype (%) [7]: 5%
Population Mitotic Cells (%) [7]: 58%
Population Normal (%) [7]: 95%
Population Pyknosed Nuclei (%) [7]: 18%
Population Tubulin-Different-Phenotype (%) [7]: 17%
Total Cell Count [7]: 135
Population Apoptotic (%) [8]: 55%
Population Fragmented Nuclei (%) [8]: 36%
Population Healthy Nuclei (%) [8]: 43%
Population Hoechst High Intensity Objects (%) [8]: 6%
Population Membrane Permeable-Phenotype (%) [8]: 14%
Population Mitochondria Different-Phenotype (%) [8]: 0%
Population Mitotic Cells (%) [8]: 45%
Population Normal (%) [8]: 93%
Population Pyknosed Nuclei (%) [8]: 20%
Population Tubulin-Different-Phenotype (%) [8]: 40%
Total Cell Count [8]: 104
Population Apoptotic (%) [9]: 54%
Population Fragmented Nuclei (%) [9]: 23%
Population Healthy Nuclei (%) [9]: 61%
Population Hoechst High Intensity Objects (%) [9]: 6%
Population Membrane Permeable-Phenotype (%) [9]: 1%
Population Mitochondria Different-Phenotype (%) [9]: 6%
Population Mitotic Cells (%) [9]: 45%
Population Normal (%) [9]: 93%
Population Pyknosed Nuclei (%) [9]: 15%
Population Tubulin-Different-Phenotype (%) [9]: 33%
Total Cell Count [9]: 171
Population Apoptotic (%) [10]: 57%
Population Fragmented Nuclei (%) [10]: 34%
Population Healthy Nuclei (%) [10]: 54%
Population Hoechst High Intensity Objects (%) [10]: 3%
Population Membrane Permeable-Phenotype (%) [10]: 8%
Population Mitochondria Different-Phenotype (%) [10]: 2%
Population Mitotic Cells (%) [10]: 42%
Population Normal (%) [10]: 96%
Population Pyknosed Nuclei (%) [10]: 11%
Population Tubulin-Different-Phenotype (%) [10]: 52%
Total Cell Count [10]: 129
Population Apoptotic (%) [11]: 64%
Population Fragmented Nuclei (%) [11]: 21%
Population Healthy Nuclei (%) [11]: 64%
Population Hoechst High Intensity Objects (%) [11]: 4%
Population Membrane Permeable-Phenotype (%) [11]: 0%
Population Mitochondria Different-Phenotype (%) [11]: 2%
Population Mitotic Cells (%) [11]: 35%
Population Normal (%) [11]: 95%
Population Pyknosed Nuclei (%) [11]: 13%
Population Tubulin-Different-Phenotype (%) [11]: 25%
Total Cell Count [11]: 134
Population Apoptotic (%) [12]: 40%
Population Fragmented Nuclei (%) [12]: 43%
Population Healthy Nuclei (%) [12]: 42%
Population Membrane Permeable-Phenotype (%) [12]: 11%
Population Mitochondria Different-Phenotype (%) [12]: 0%
Population Mitotic Cells (%) [12]: 60%
Population Pyknosed Nuclei (%) [12]: 15%
Population Tubulin-Different-Phenotype (%) [12]: 54%
Total Cell Count [12]: 105
